This is an account of results in ChEMBL document CHEMBL4513216, “Probing the Open Global Health Chemical Diversity Library for Multistage-Active Starting Points for Next-Generation Antimalarials” (ACS Infect Dis, 2020).

Each structure is given as a SMILES string.

The data set is described as follows: Toxicity liver stage against HepG2, at 10uM. The class given is cell-based. On the set-up: test concentration 10 uM, cell line HepG2-A16-CD81EGFP. The note with it: human, HepG2-A16-CD81EGFP cells; read-out: INHIBITION
An outline of the steps: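 Uninfected HepG2-A16-CD81EGFP cells, 3 × 10^3 per well, 1536-well, plated on prespotted compound at 10 μM final, parasite-free screening media added to match infected plates; puromycin 10 μM positive, DMSO 0.5% negative; run in parallel with 48 h PbLuc assay at 37 °C, 5% CO2; viability by CellTiter-Glo luminescence, normalized to controls.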
`CCN(CC1CCOCC1)C(=O)C1CC(=O)N(Cc2cccnc2)C1` (stereo unspecified): the cytotoxicity at 10 µM amounted to 0.719%.

Turning to `CCC(C)C(=O)NS(=O)(=O)c1ccc(C#N)cc1C(F)(F)F` (stereo unspecified), the cytotoxicity at 10 µM was -5.25%.

Take `COc1cccc(OCC(=O)NCc2ccc3[nH]c(=O)[nH]c3c2)c1`: the cytotoxicity at 10 µM came out at 2.59%.

Take `O=C(Nc1ccc(F)c(Cl)c1)N1CCCN([C@H]2COC[C@@H]2O)CC1`: the cytotoxicity at 10 µM is -40.7%.

In the case of `O=C(CSC1=NS(=O)(=O)c2cc(F)ccc2N1)Nc1cccc(Cl)c1`, the cytotoxicity at 10 µM was determined as 3.92%.

`NCCc1nc(N[C@@H](CO)c2ccccc2)c2ccccc2n1`: the cytotoxicity at 10 µM was found to be 9.24%.

For the compound `Cc1cc(C)c2cc(CNCC3CCCO3)c3nn(C)c(=O)n3c2c1` (stereo unspecified), the cytotoxicity at 10 µM is -4.63%.

As for `CC(=O)c1cc(CN2C[C@@H]3CC[C@H]2CN(Cc2c(C)noc2C)C3)cs1`, the cytotoxicity at 10 µM is -1.43%.

`CN(C)S(=O)(=O)N1CCCC(c2nccnc2-c2cccc(Cl)c2)C1` (stereo unspecified): the cytotoxicity at 10 µM was found to be 8.23%.

On to `O=C(NCc1cccnc1N1CCCCC1)c1cccs1`, for which the cytotoxicity at 10 µM is -4.43%.

On to `Cc1ncccc1CNc1ccc(OCCO)nc1`, for which the cytotoxicity at 10 µM was -1.78%.

`CCc1oc(C(=O)NCCSc2ncn[nH]2)cc1CN1CCCC1`: the cytotoxicity at 10 µM is -5.25%.

On to `Cc1n[nH]c(C)c1CCC(=O)NCC1CCOc2ccccc2C1` (stereo unspecified), for which the cytotoxicity at 10 µM is -45.6%.

Take `Cc1ccc(S(=O)(=O)NCCc2cccnc2)cc1C`: the cytotoxicity at 10 µM came to 0.645%.

As for `Cc1ccc(CN2C(=O)CCC23CCC(NCC2CCOC2)CC3)cc1` (stereo unspecified), the cytotoxicity at 10 µM is -4.75%.

In the case of `CN1CCN(Cc2cn3c(n2)CN(C(=O)c2cccn2C)CC3)CC1`, the cytotoxicity at 10 µM is 2.89%.

As to `COCCN(CC(N)=O)CC1CCCN(C2Cc3ccccc3C2)C1` (stereo unspecified), the cytotoxicity at 10 µM is -3.01%.

`O=C(c1ccc(Cl)cc1)N1CCC2(CC1)C(=O)Nc1ccccc12`: the cytotoxicity at 10 µM is -145%.

In the case of `Cc1ccc(N2CCCN(C(=O)CCC3CCCO3)CC2)nn1` (stereo unspecified), the cytotoxicity at 10 µM is -16.3%.

For `CCc1nc(CN(C(C)=O)C2CCN(CC3CCOCC3)C2)no1` (stereo unspecified), the cytotoxicity at 10 µM is -3.84%.

Regarding `Cc1ccc([C@]2(O)CC[C@H]3CN(Cc4ccccc4F)C[C@H]32)nc1`, the cytotoxicity at 10 µM was -12.8%.

On to `O=C(NCCNc1cncc(Br)c1)c1ccc(O)cc1`, for which the cytotoxicity at 10 µM was found to be 3.73%.

On to `O=C(O)[C@@H]1CCN(C(=O)c2ccccn2)[C@@H]1c1ccc(F)cc1`, for which the cytotoxicity at 10 µM came out at 4.16%.

In the case of `COc1ccc(CN(C)[C@@H]2CN(C(=O)c3ccnn3C)C[C@H]2O)cc1`, the cytotoxicity at 10 µM was -13.5%.

For the compound `C[C@@H](O)CNC(=O)c1nc(CC(=O)Nc2ccccc2)no1`, the cytotoxicity at 10 µM came out at 7.49%.

On to `COCCC1(C(=O)O)CCCN(Cc2cc3c(cc2Cl)OCO3)C1` (stereo unspecified), for which the cytotoxicity at 10 µM was -5.41%.

Consider `Cc1ccc(OCC(=O)NCc2ccccc2F)nc1`, for which the cytotoxicity at 10 µM is -12%.

In the case of `Cc1cccc(CNCC2COC3(CCCC3)O2)c1C` (stereo unspecified), the cytotoxicity at 10 µM is -150%.

On to `O=C(CCn1nc(C(F)(F)F)c(Cl)c1C1CC1)NN1CCOCC1`, for which the cytotoxicity at 10 µM is 7.69%.

Take `Cn1cc(CN2CCc3onc(C(=O)N4CCCC4)c3C2)cn1`: the cytotoxicity at 10 µM was -12.2%.

As for `Cc1ncsc1CN1C[C@@H]2COC[C@]2(COc2ccc(C#N)cn2)C1`, the cytotoxicity at 10 µM is -25.6%.

As for `COCC(C)NC(=O)CCCn1cnc2ccccc2c1=O` (stereo unspecified), the cytotoxicity at 10 µM turned out to be 8.43%.

Consider `O=C(Cc1ccncc1)N(CCO)CCSc1ccc(Cl)cc1`, for which the cytotoxicity at 10 µM is 2.59%.

As to `CC(C)CN1CC(C(=O)NCc2cccnc2-n2cccn2)CC1=O` (stereo unspecified), the cytotoxicity at 10 µM was -1.04%.

Consider `CC(NCc1ccccc1CN1CCCC1=O)c1ccc(C#N)cc1` (stereo unspecified), for which the cytotoxicity at 10 µM was 3.09%.

Consider `CCn1ncc2c1CCCC2NCc1cc(C)ccc1OC` (stereo unspecified), for which the cytotoxicity at 10 µM was determined as 1.8%.

In the case of `CCNC(=O)N1C[C@@H]2OCC(=O)N(C(C)C)[C@@H]2C1`, the cytotoxicity at 10 µM was -0.155%.

Take `CCn1ncc2c1C(COC)N(C(=O)c1cscn1)CC2` (stereo unspecified): the cytotoxicity at 10 µM is -98.1%.

On to `O=C(NCc1csc(-c2cccs2)n1)C1NCCc2[nH]cnc21` (stereo unspecified), for which the cytotoxicity at 10 µM was -0.798%.

Consider `CC(C)N1C[C@H](NC(=O)c2coc(COc3cccc(F)c3)n2)[C@@H](O)C1`, for which the cytotoxicity at 10 µM is -145%.

In the case of `Cc1cccc(N(CCC(N)=O)C(=O)c2cnccn2)c1`, the cytotoxicity at 10 µM is -1.74%.

Take `COc1ccc(CN2CCC(c3cc(O)nc(C)n3)C2)c(OC)c1` (stereo unspecified): the cytotoxicity at 10 µM is -5.77%.

Turning to `CC(=O)NCCNC(=O)NCCc1c(C)cc(C)cc1C`, the cytotoxicity at 10 µM turned out to be 6.02%.

Consider `CCC[C@H]1CN(CCS(C)(=O)=O)C[C@@H]1NC(=O)c1ccccc1F`, for which the cytotoxicity at 10 µM is -5.88%.

For the compound `CN(C(=O)CCOc1ccccc1)C1CCN(CC2CCOC2)CC1` (stereo unspecified), the cytotoxicity at 10 µM was -7.7%.

`COCCOc1ccc(CNCC2CNc3cc(C)nn3C2)cn1` (stereo unspecified): the cytotoxicity at 10 µM is -10.7%.

As for `O=C(C1CCOC1)N1CCN(CC2CC2)c2ccccc21` (stereo unspecified), the cytotoxicity at 10 µM stood at 8.93%.

As to `CCOC(=O)c1cnn(C2CCN(C(=O)CC(C)(C)C)CC2)c1N`, the cytotoxicity at 10 µM turned out to be 6.26%.

Take `CCOc1cc(F)ccc1NS(=O)(=O)c1cc(C)c(C(=O)O)s1`: the cytotoxicity at 10 µM is -10%.

`Cn1cc(N2CCC(Nc3ccc4nccnc4n3)C2=O)cn1` (stereo unspecified): the cytotoxicity at 10 µM is -2.47%.

As to `Cc1cnn(CC(C)NCc2csc(-c3ccco3)n2)c1` (stereo unspecified), the cytotoxicity at 10 µM stood at 3.44%.

With `Cn1cc(CN2C[C@@H]3COC[C@]3(CNC(=O)c3ccsc3)C2)cn1`, the cytotoxicity at 10 µM is -0.0273%.

For the compound `CC(C)N1CCC2(CCCN(c3nccc(C(F)(F)F)n3)C2)CC1`, the cytotoxicity at 10 µM stood at 10.9%.

In the case of `c1cc(-c2nc3c(c(NCCc4c[nH]cn4)n2)CCNCC3)ccn1`, the cytotoxicity at 10 µM was -146%.

For `CCNC(=O)NCc1cccc(N2CC=CC2)c1`, the cytotoxicity at 10 µM turned out to be 5.03%.

Take `O=C(O)c1cc(C2CC2)nc2c(Cl)cnn12`: the cytotoxicity at 10 µM amounted to 8.63%.

Consider `Cc1ccc(C(=O)N2CCCN(Cc3cccs3)CC2)n1C`, for which the cytotoxicity at 10 µM is -0.926%.

In the case of `Cc1cn2c(n1)CCC(NC(=O)c1[nH]ncc1Br)C2` (stereo unspecified), the cytotoxicity at 10 µM is -6.49%.

In the case of `CCN(CC)C(=O)CCNC(=O)c1ccccc1N1CCOCC1`, the cytotoxicity at 10 µM was -0.768%.

As to `CC(NCc1ccc(Cl)o1)c1nnc2n1CCCC2` (stereo unspecified), the cytotoxicity at 10 µM is -15.9%.

For the compound `CCC(NC(=O)C1CCN(C(C)C)CC1)c1cn2cccnc2n1` (stereo unspecified), the cytotoxicity at 10 µM is -6.21%.

Turning to `O=C(N1CCOCC1)[C@@]12CCO[C@@H]1CCN(CC1CCCCC1)C2`, the cytotoxicity at 10 µM stood at 3.59%.

For the compound `Cc1nc(C)c(C(=O)NCCNc2ncccn2)s1`, the cytotoxicity at 10 µM is -3.65%.

For `CN(C(=O)COc1ccc(-c2noc(C3CCCO3)n2)cc1)C1CC1` (stereo unspecified), the cytotoxicity at 10 µM was -6.79%.

For `CS(=O)(=O)N1CC(c2ncn3ccccc23)C1`, the cytotoxicity at 10 µM is 5.6%.

With `COc1cc(N2CCC3(CCCN3Cc3cnn(C)c3)CC2)ncn1`, the cytotoxicity at 10 µM came out at 6.5%.

`NCCn1nc(C2CCN(C(=O)CC3CCCCC3)C2)c2nccnc21` (stereo unspecified): the cytotoxicity at 10 µM is -0.645%.

As for `CCN(CC)CC(=O)N(C)C(c1cccc(F)c1)c1ccccn1` (stereo unspecified), the cytotoxicity at 10 µM is -6.54%.

On to `Cc1[nH]nc2ncc(C(=O)N3CCCC3c3noc(C(C)C)n3)cc12` (stereo unspecified), for which the cytotoxicity at 10 µM amounted to 8.38%.

For `Cn1c(NCCC(=O)N2CCCC2)c(C#N)c(=O)n(C)c1=O`, the cytotoxicity at 10 µM was -9.28%.

`Cc1nc(C(C)C)sc1C(=O)N1CCC(N2CCSCC2)CC1`: the cytotoxicity at 10 µM was -3.54%.

For the compound `CCCC(=O)NS(=O)(=O)c1ccc(C#N)c(C(F)(F)F)c1`, the cytotoxicity at 10 µM was -12.8%.

For `Cn1cc(CN2CC[C@H]3OCC[C@@H](C(=O)N4CCCCO4)[C@@H]3C2)cn1`, the cytotoxicity at 10 µM was -2.1%.

In the case of `O=C1CCCc2[nH]c(=O)c(C(=O)N3CCc4ccccc4C3)cc21`, the cytotoxicity at 10 µM was found to be 14.6%.

On to `Cc1nnc([C@@]23CCO[C@@H]2CCN(Cc2ccc4c(c2)OCO4)C3)o1`, for which the cytotoxicity at 10 µM is -102%.

`Cn1c(C(=O)N2CCc3[nH]cnc3C2C(=O)O)ccc1-c1ccccc1` (stereo unspecified): the cytotoxicity at 10 µM was -0.392%.

On to `CCNC(=O)NC(=O)CNc1cc(C#N)ccc1OCC`, for which the cytotoxicity at 10 µM is -19.7%.

As to `O=C(CN1C(=O)CCNC1=O)N1CCOC(c2ccc(F)cc2)C1` (stereo unspecified), the cytotoxicity at 10 µM was 5.11%.

Regarding `CN(CC(=O)N1CCCN(Cc2cscn2)CC1)c1cnccn1`, the cytotoxicity at 10 µM was -7.81%.

`COCCN1CCC2(CC1)CN(CCn1cccn1)C(=O)CO2`: the cytotoxicity at 10 µM stood at 7.22%.

`COCCCNS(=O)(=O)c1ccc2c(c1)NC(=O)C(C)O2` (stereo unspecified): the cytotoxicity at 10 µM is 1.52%.

Take `CC(C)N(Cc1ccc(C(=O)O)o1)C(C)C`: the cytotoxicity at 10 µM is -1.2%.

Take `CC(C)(C)c1cc(C[C@H]2CNCC[C@H]2CC(=O)NCc2cccs2)no1`: the cytotoxicity at 10 µM was -2.28%.

With `CCNS(=O)(=O)C1CCN(C(=O)c2c(F)cc(F)cc2F)C1` (stereo unspecified), the cytotoxicity at 10 µM came to 7.43%.

Take `CS(=O)(=O)NC[C@]12COC[C@H]1CN(C(=O)N1CCCC1)C2`: the cytotoxicity at 10 µM is -109%.

`COc1ccc(CNC(Cc2ccsc2)c2ncccc2C)cc1OC` (stereo unspecified): the cytotoxicity at 10 µM was found to be 0.735%.

`CCCc1nnc(NC(=O)N2CCCC2c2ccncc2)s1` (stereo unspecified): the cytotoxicity at 10 µM was found to be 5.36%.

For the compound `CCS(=O)(=O)NC1CCCN(c2ccc(F)cc2C)C1=O` (stereo unspecified), the cytotoxicity at 10 µM worked out at 3.93%.

On to `O=C(CSCC1CC1)N1CCCC(c2nccn2Cc2cccnc2)C1` (stereo unspecified), for which the cytotoxicity at 10 µM was 3.86%.

For the compound `O=C(NCCCn1ccnc1)c1cccnc1OCC(F)(F)F`, the cytotoxicity at 10 µM amounted to 6.58%.

As for `CCC1CN(Cc2c(O)ccc3oc4c(c23)CCCC4)CCO1` (stereo unspecified), the cytotoxicity at 10 µM was 2.03%.

For `COCCn1cc2c(n1)C(CNCc1cccc(OC)c1)OCC2` (stereo unspecified), the cytotoxicity at 10 µM was -4.52%.

As for `NC(=O)c1csc(N2CCN(C3CCc4ccccc4C3)CC2)n1` (stereo unspecified), the cytotoxicity at 10 µM was determined as 1.67%.

For the compound `Cc1ccc(CC(=O)N2CCOC(c3ncc(CN(C)C)[nH]3)C2)s1` (stereo unspecified), the cytotoxicity at 10 µM was -3.47%.

Turning to `CCN(C)C1COC2(CCN(C(=O)c3ccc(Cl)cc3)CC2)C1` (stereo unspecified), the cytotoxicity at 10 µM is -2.57%.

With `CCCOC1CCCN(C(=O)c2cc(CN(CC)CC)c(CC)o2)C1` (stereo unspecified), the cytotoxicity at 10 µM came out at 10.1%.
